Shown is part of a subset that was picked to be rich in hits.
Lmaj promast: Leishmania major promastigote growth inhibition, primary screen | actives 9% (n = 200,000) | Leishmania major promastigotes, resazurin fluorescence viability | inhibition, % at 10 µM | AID 1063, 2008; in the data active = inhibition above about 50%;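 note: promastigotes grown with compound for 44 hours at 28 °C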
Calb FLC: C. albicans growth inhibition with fluconazole, primary screen, CaCi-2 strain, Alamar Blue fluorescence. actives 0.57% (n = 300,000). C. albicans CaCi-2 + fluconazole, 48 h. growth inhibition, % (test concentration not listed);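 active = growth inhibition above about 58% in most replicates, limit read from the data, passing the limit was not always enough; inconclusive = exactly half the replicates above a set limit; inactive = most replicates below a set limit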;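 note: all wells also contain fluconazole at 8 µg/ml as a sub-toxic cotreatment; 0% = median of DMSO wells and 100% = median of geldanamycin control wells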
T cruzi inh: inhibitors of intracellular T. cruzi growth, primary screen, luminescence, NIH3T3 host cells. T. cruzi beta-gal in NIH3T3, 90 h. inhibition, % (concentration not given with the values). actives 1.4% (n = 300,000);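 active = mean inhibition across valid replicates above about 55%, limit read from the data; inconclusive = mean below that limit but half or more replicates reach it; inactive = mean below it, under half of replicates reach it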;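 note: signal also drops with host cell toxicity which is not excluded here; 0% = plate median of DMSO wells and 100% = zero luminescence signal; higher percent means less beta-gal luminescence so fewer parasites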
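Test system: β-gal T. cruzi (Tulahuen C4) inside NIH/3T3 cells / Quantity: 5,000 cells/well / Measured by: luminescence from GalScreen with 0.05% NP40, read after 60 min / Medium: DMEM plus 2% FBS / Measure: parasite load inhibition, % / Reagent: Tulahuen C4 trypomastigotes, 5000/well / Schedule: co-culture of at least 90 h after 3 h attachment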
NALP1 inh: NALP1 inflammasome inhibitors in reconstituted yeast, colorimetric, S. cerevisiae, triplicate retest; AID 2071, 2009; inhibition, % at 10 µM; actives 0.61% (n = 280,000); S. cerevisiae NALP1/ASC/caspase-1 growth, X-gal OD620, 72 h; in the data active = inhibition mostly above about 24%, no sharp cut-off; inactive = mostly below about 32%
NLRP3 yeast inh: NALP3 inflammasome inhibitors in reconstituted yeast, primary screen, luminescence, uHTS; actives 0.39% (n = 330,000); AID 2825, 2010; Yeast reconstituted NLRP3/ASC/caspase-1, beta-gal luminescence, 24 h; inhibition, % at 10 µM;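 active = inhibition of 50% or more; inactive = inhibition below 50%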;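 note: plate controls were induced DMSO wells for no effect and uninduced yeast grown without galactose for full effect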
PolyA inhibitor: polyadenylation inhibitors in yeast reporter cells, primary screen, luminescence, S. cerevisiae; S. cerevisiae SKY197-pL101 polyadenylation reporter, beta-gal luminescence; efflux-impaired pdr1/pdr3 knockout yeast; score 100 = 6 SD above DMSO; activity score, % at 12 µM; actives 0.02% (n = 300,000); AID 1875, 2009;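 active = lowest replicate activity score at least 50, where 100 means six control SD above control mean; inconclusive = lowest score under 50 but half or more replicates reach 50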;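 note: yeast exposed to compound for 9 h at 30 °C; higher score means more reporter readthrough which indicates perturbed polyadenylation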
* marks the source's active call; other numbers are inactive results; ? = inconclusive; · = no result shown.

SMILES	Lmaj promast	Calb FLC	T cruzi inh	NALP1 inh	NLRP3 yeast inh	PolyA inhibitor
Cc1cccc(NC(=O)c2ccc([N+](=O)[O-])s2)c1C	100.1*	31.0	65.9*	18.9	-1.9	4.3
CC(=O)c1ccc(OCc2cc(C(=O)N(C)CCOc3ccc(C)cc3)no2)cc1	·	-0.9	15.5	6.7	37.4	-0.1
CCCN(CC(=O)Nc1ccccc1C)C(=O)c1ccc(COc2ccccc2)cc1	·	-1.0	6.1	1.7	13.2	-6.6
CC(Sc1nc(N)cc(=O)[nH]1)C(=O)Nc1cccc(Cl)c1 (stereo not given)	56.1*	-14.9	-5.4	12.5	17.9	-18.3
COC(=O)C(Cc1ccccc1)NC(=O)C12CC3CC(CC(C3)C1)C2 (stereo not given)	1.7	2.4	-18.6	23.4	-0.7	-0.5
COCCN(C(=S)Nc1ccccc1OC)C(C)c1cccs1 (stereo not given)	-1.0	-9.2	6.2	25.3	9.8	2.9
CC(CCc1ccccc1)NC(=O)c1ccc(NC(=O)c2cccc(Br)c2)cc1 (stereo not given)	29.9	4.6	70.4*	28.3	-1.7	7.1
O=S(=O)(Nc1ccc(Br)cn1)c1ccc2ccccc2c1	·	31.0	4.0	26.6	15.7	-9.4
CCN(CC)CC(=O)Nc1ccc(-c2nc3cc(NC(=O)CN(CC)CC)ccc3o2)cc1	86.0*	-2.1	38.0	-6.8	20.0	23.0
CCOc1nc(Nc2ccc([N+](=O)[O-])cc2)nc(NC(C)(C)C)n1	73.7*	-1.8	35.2	12.9	9.0	-7.2
CCCOC1(NC(=O)c2ccccc2)C(C)=CC(=O)C=C1C	10.1	14.0	-7.6	3.4	5.3	-13.0
COc1ccc(S(=O)(=O)N/N=C(/C)c2cccc(NC(=O)c3ccccc3Cl)c2)cc1	96.7*	11.4	7.0	15.9	9.0	-25.2
C=CC(COCc1ccccc1)N([C@@H](Cc1ccccc1)C(=O)OC)S(=O)(=O)c1ccccc1Br (stereo not given in full)	·	·	·	·	2.7	·
CNS(=O)(=O)c1cc(-c2nnc(Nc3ccc(NC(C)=O)cc3)c3ccccc23)ccc1C	·	3.0	-5.9	9.4	-6.6	-3.4
O=C(CCc1ccccc1)N1CCN(c2ccccn2)CC1	51.9*	-3.9	-2.6	-12.6	-17.4	-3.9
O=C(CCCC(=O)N1CCN(c2ccc([N+](=O)[O-])cc2)CC1)c1ccccc1	85.9*	4.3	-14.9	41.5	25.1	-0.3
CCCOc1ccc(C(=O)CCNC(Cc2c[nH]c3ccccc23)C(=O)O)cc1 (stereo not given)	·	-8.8	-4.0	7.2	26.7	4.5
O=C(c1cccs1)c1no[n+]([O-])c1C(=O)c1cccs1	-3.4	14.6	61.7*	26.8	24.5	-10.9
CCN(CC)S(=O)(=O)c1ccc(C)c(NC(=O)CN2CCN(Cc3ccccc3)CC2)c1	·	-7.5	38.0	·	5.0	14.7
COc1ccc2c(c1)c(C(=O)N/N=C/c1cccc(Br)c1)c(C)n2C	·	2.2	54.5*	·	20.9	9.0
COc1cccc(Oc2cn[nH]c2-c2ccc(O)cc2O)c1	75.1*	-8.9	17.6	-41.4	16.7	-2.9
COc1cc(CNCCc2ccc(S(N)(=O)=O)cc2)ccc1OCc1ccc(Cl)cc1	100.5*	0.3	65.8*	8.4	5.5	-3.7
O=C(c1ccc2nc(Cc3cccc(Cl)c3)oc2c1)N1CCC(O)CC1	·	-9.1	-10.5	6.5	4.0	-0.4
O=C(CCN1CCN(Cc2ccccc2)CC1)Nc1ccc(OCc2ccccc2)cc1	9.7	-13.1	48.8	10.5	16.6	15.1
CCN1CCN(S(=O)(=O)c2cccc3nsnc23)CC1	-3.5	-4.1	-10.2	-4.0	20.4	17.7
Cc1ccccc1NC(=O)c1c(O)c2cccc3c2n(c1=O)CC3	·	·	·	-2.2	·	·
c1ccc(CCNc2ccnc3cc4ccccc4cc23)cc1	100.5*	64.9	58.8*	8.6	·	14.0
C/C(N)=C(/C#N)C(=O)CSc1nc(-c2ccccc2)c(-c2ccccc2)o1	·	5.1	59.4*	-1.1	-37.2	-30.9
COC(=O)c1ccc(NC(=O)CCN2CCN(Cc3ccccc3)CC2)cc1	75.0*	-16.6	65.3*	10.2	8.3	-5.4
O=C(c1cc(-c2ccccc2)nc2ccccc12)N1CCc2ccccc2C1	57.7*	-8.8	-0.3	22.2	-19.6	5.5
